In ChEMBL document CHEMBL4229515, “A novel synthesis of 2-arylbenzimidazoles in molecular sieves-MeOH system and their antitubercular activity” (Bioorg Med Chem, 2018):

Tests used:
Mus musculus [1] = assay: Acute toxicity in Swiss albino mouse assessed as effect on WBC count at 1000 mg/kg, po after 7 days (reference value: 7.47 +/- 1.61 10^3/mm3); type: organism-based; conditions: in vivo, 168 h
Mus musculus [2] = assay: Acute toxicity in Swiss albino mouse assessed as effect on absolute liver weight at 5 to 1000 mg/kg, po after 7 days; type: organism-based; conditions: in vivo, 168 h
Procedure, shortened: (§1)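 Single acute oral dose of 5, 50, 300 or 1000 mg/kg body weight, with an untreated control group; n=6 mice per group. Animals observed for 7 days for morbidity, mortality, behaviour and body weight. At the end, blood and serum were analysed, and organs were examined grossly with absolute and relative weights. Data are mean±SE; P<0.05 was taken as significant versus control and the lower-dose groups.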

Mus musculus [3] = assay: Acute toxicity in Swiss albino mouse assessed as effect on WBC count at 300 mg/kg, po after 7 days (reference value: 7.47 +/- 1.61 10^3/mm3); type: organism-based; conditions: in vivo, 168 h
Mus musculus [4] = assay: Acute toxicity in Swiss albino mouse assessed as effect on triglyceride levels at 300 mg/kg, po after 7 days (reference value: 45.21 +/- 2.95 mg/dL); type: organism-based; conditions: in vivo, 168 h
Mus musculus [5] = assay: Acute toxicity in Swiss albino mouse assessed as effect on SGOT levels at 300 mg/kg, po after 7 days (reference value: 15.11 +/- 1.25 U/L); type: organism-based; conditions: in vivo, 168 h
Mus musculus [6] = assay: Acute toxicity in Swiss albino mouse assessed as effect on relative liver weight at 1000 mg/kg, po after 7 days; type: organism-based; conditions: in vivo, 168 h; procedure, shortened: as §1
Mus musculus [7] = assay: Acute toxicity in Swiss albino mouse assessed as effect on relative lung weight at 5 to 1000 mg/kg, po after 7 days; type: organism-based; conditions: in vivo, 168 h; procedure, shortened: as §1
Mus musculus [8] = assay: Acute toxicity in Swiss albino mouse assessed as effect on MDA levels per mg of tissue protein at 1000 mg/kg, po after 7 days (reference value: 0.24 +/- 0.05 nmol); type: organism-based; conditions: in vivo, 168 h
Mus musculus [9] = assay: Acute toxicity in Swiss albino mouse assessed as effect on GSH levels per mg of tissue protein at 1000 mg/kg, po after 7 days (reference value: 17.64 +/- 1.03 micromol); type: organism-based; conditions: in vivo, 168 h
Mus musculus [10] = assay: Acute toxicity in Swiss albino mouse assessed as effect on cholesterol levels at 1000 mg/kg, po after 7 days (reference value: 89.73 +/- 10.76 mg/dL); type: organism-based; conditions: in vivo, 168 h
Mus musculus [11] = assay: Acute toxicity in Swiss albino mouse assessed as effect on WBC count at 5 mg/kg, po after 7 days (reference value: 7.47 +/- 1.61 10^3/mm3); type: organism-based; conditions: in vivo, 168 h
Mus musculus [12] = assay: Acute toxicity in Swiss albino mouse assessed as effect on absolute lung weight at 5 to 1000 mg/kg, po after 7 days; type: organism-based; conditions: in vivo, 168 h; procedure, shortened: as §1
Mus musculus [13] = assay: Acute toxicity in Swiss albino mouse assessed as effect on RBC count at 300 mg/kg, po after 7 days (reference value: 7.61 +/- 0.54 10^6/mm3); type: organism-based; conditions: in vivo, 168 h
Mus musculus [14] = assay: Acute toxicity in Swiss albino mouse assessed as effect on absolute brain weight at 5 to 1000 mg/kg, po after 7 days; type: organism-based; conditions: in vivo, 168 h; procedure, shortened: as §1
Mus musculus [15] = assay: Acute toxicity in Swiss albino mouse assessed as effect on WBC count at 50 mg/kg, po after 7 days (reference value: 7.47 +/- 1.61 10^3/mm3); type: organism-based; conditions: in vivo, 168 h
Mus musculus [16] = assay: Acute toxicity in Swiss albino mouse assessed as effect on ALKP levels at 300 mg/kg, po after 7 days (reference value: 219.20 +/- 5.9 U/L); type: organism-based; conditions: in vivo, 168 h
Mus musculus [17] = assay: Acute toxicity in Swiss albino mouse assessed as effect on SGPT levels at 50 mg/kg, po after 7 days (reference value: 16.08 +/- 1.38 U/L); type: organism-based; conditions: in vivo, 168 h
Mus musculus [18] = assay: Acute toxicity in Swiss albino mouse assessed as effect on relative heart weight at 5 to 1000 mg/kg, po after 7 days; type: organism-based; conditions: in vivo, 168 h; procedure, shortened: as §1
Mus musculus [19] = assay: Acute toxicity in Swiss albino mouse assessed as effect on MDA levels per mg of tissue protein at 5 mg/kg, po after 7 days (reference value: 0.24 +/- 0.05 nmol); type: organism-based; conditions: in vivo, 168 h
Mus musculus [20] = assay: Acute toxicity in Swiss albino mouse assessed as effect on relative spleen weight at 5 to 1000 mg/kg, po after 7 days; type: organism-based; conditions: in vivo, 168 h; procedure, shortened: as §1
Mus musculus [21] = assay: Acute toxicity in Swiss albino mouse assessed as effect on SGOT levels at 5 mg/kg, po after 7 days (reference value: 15.11 +/- 1.25 U/L); type: organism-based; conditions: in vivo, 168 h
Mus musculus [22] = assay: Acute toxicity in Swiss albino mouse assessed as effect on haemoglobin levels at 50 mg/kg, po after 7 days (reference value: 12.29 +/- 0.53 g/dL); type: organism-based; conditions: in vivo, 168 h
[23] = Lipophilicity, log P of the compound; type: physicochemical; conditions: octanol/water; read-out: logP
Mus musculus [24] = assay: Acute toxicity in Swiss albino mouse assessed as effect on albumin levels at 5 mg/kg, po after 7 days (reference value: 3.53 +/- 0.35 mg/dL); type: organism-based; conditions: in vivo, 168 h
Mus musculus [25] = assay: Acute toxicity in Swiss albino mouse assessed as effect on serum protein levels at 1000 mg/kg, po after 7 days (reference value: 0.10 +/- 0.004 mg/mL); type: organism-based; conditions: in vivo, 168 h
[26] = Acute toxicity in Swiss albino mouse assessed as mortality at 1000 mg/kg, po measured over 7 days; type: organism-based; conditions: in vivo, read-out: Activity; procedure, shortened: as §1
Mus musculus [27] = assay: Acute toxicity in Swiss albino mouse assessed as effect on triglyceride levels at 1000 mg/kg, po after 7 days (reference value: 45.21 +/- 2.95 mg/dL); type: organism-based; conditions: in vivo, 168 h
Mus musculus [28] = assay: Acute toxicity in Swiss albino mouse assessed as effect on body weight at 5 mg/kg, po after 7 days (reference value: 28.25 +/- 0.54 g); type: organism-based; conditions: in vivo, 168 h
Mus musculus [29] = assay: Acute toxicity in Swiss albino mouse assessed as effect on relative brain weight at 5 to 1000 mg/kg, po after 7 days; type: organism-based; conditions: in vivo, 168 h; procedure, shortened: as §1
Mus musculus [30] = assay: Acute toxicity in Swiss albino mouse assessed as effect on RBC count at 5 mg/kg, po after 7 days (reference value: 7.61 +/- 0.54 10^6/mm3); type: organism-based; conditions: in vivo, 168 h
Mus musculus [31] = assay: Acute toxicity in Swiss albino mouse assessed as effect on GSH levels per mg of tissue protein at 5 mg/kg, po after 7 days (reference value: 17.64 +/- 1.03 micromol); type: organism-based; conditions: in vivo, 168 h
Mus musculus [32] = assay: Acute toxicity in Swiss albino mouse assessed as effect on MDA levels per mg of tissue protein at 300 mg/kg, po after 7 days (reference value: 0.24 +/- 0.05 nmol); type: organism-based; conditions: in vivo, 168 h
Mus musculus [33] = assay: Acute toxicity in Swiss albino mouse assessed as effect on cholesterol levels at 300 mg/kg, po after 7 days (reference value: 89.73 +/- 10.76 mg/dL); type: organism-based; conditions: in vivo, 168 h
Mus musculus [34] = assay: Acute toxicity in Swiss albino mouse assessed as effect on tissue protein levels at 5 mg/kg, po after 7 days (reference value: 0.06 +/- 0.004 mg/mL); type: organism-based; conditions: in vivo, 168 h
Mus musculus [35] = assay: Acute toxicity in Swiss albino mouse assessed as effect on cholesterol levels at 50 mg/kg, po after 7 days (reference value: 89.73 +/- 10.76 mg/dL); type: organism-based; conditions: in vivo, 168 h
Mus musculus [36] = assay: Acute toxicity in Swiss albino mouse assessed as effect on RBC count at 1000 mg/kg, po after 7 days (reference value: 7.61 +/- 0.54 10^6/mm3); type: organism-based; conditions: in vivo, 168 h

COc1ccc2c(c1)nc(-c1ccccc1OC)n2Cc1ccccc1OC
Activity (Mus musculus [1]): 6.67 10^3/mm3
Activity (Mus musculus [2]): Non-Toxic
Activity (Mus musculus [3]): 5.67 10^3/mm3
Activity (Mus musculus [4]): 43.04 mg/dL
Activity (Mus musculus [5]): 11.11 U/L
Activity (Mus musculus [6]): Toxic
Activity (Mus musculus [7]): Non-Toxic
Activity (Mus musculus [8]): 0.71 nmol
Activity (Mus musculus [9]): 19.34 µmol
Activity (Mus musculus [10]): 115.43 mg/dL
Activity (Mus musculus [11]): 7.72 10^3/mm3
Activity (Mus musculus [12]): Non-Toxic
Activity (Mus musculus [13]): 6.87 10^6/mm3
Activity (Mus musculus [14]): Non-Toxic
Activity (Mus musculus [15]): 6.33 10^3/mm3
Activity (Mus musculus [16]): 169.24 U/L
Activity (Mus musculus [17]): 15.98 U/L
Activity (Mus musculus [18]): Non-Toxic
Activity (Mus musculus [19]): 0.26 nmol
Activity (Mus musculus [20]): Non-Toxic
Activity (Mus musculus [21]): 11.96 U/L
Activity (Mus musculus [22]): 11.45 g/dL
logP [23]: 4.45
Activity (Mus musculus [24]): 3.81 mg/dL
Activity (Mus musculus [25]): 0.09 mg/mL
mortality at 168 h [26]: 50%
Activity (Mus musculus [27]): 57.01 mg/dL
Activity (Mus musculus [28]): 28.47 g
Activity (Mus musculus [29]): Non-Toxic
Activity (Mus musculus [30]): 6.92 10^6/mm3
Activity (Mus musculus [31]): 15.6 µmol
Activity (Mus musculus [32]): 0.39 nmol
Activity (Mus musculus [33]): 97.14 mg/dL
Activity (Mus musculus [34]): 0.06 mg/mL
Activity (Mus musculus [35]): 85.13 mg/dL
Activity (Mus musculus [36]): 7.33 10^6/mm3
